The species named for one series is Danio rerio. In words: Antiangiogenesis activity in EGFP-labelled zebrafish embryo assessed as reduction in formation of dorsal aorta at 1.25 to 5 uM incubated for overnight by fluorescence microscopic analysis. Type of series: functional, organism-based. The settings on record: dose 1.25-5 µM. An outline of the steps: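 Transgenic FLK:EGFP zebrafish kept at 28 °C, pH 7.2−7.4, 14 h light/10 h dark. Embryos at 30 hpf incubated overnight with compound at 1.25, 2.5 or 5 μM beside a blank control. Fish anaesthetized, then vessels imaged by fluorescence microscopy.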

A further series addresses Activated CDC42 kinase 1 (Homo sapiens, UniProt Q07912). In words: Inhibition of human recombinant ACK1 (1 to 389 residues) using EFPIYDFLPAKKK as substrate incubated for 40 mins in presence of [gamma33P-ATP] by radiometric scintillation counting analysis. The gist of the method: (§1)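 Radiometric kinase assay run as an external profiling service, with ATP at the Km of each kinase. IC50 values are means of two independent experiments.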

The target in series [1] is Tyrosine-protein kinase receptor TYRO3 (Homo sapiens, UniProt Q06418). In words: Inhibition of human recombinant RSE (451 to end residues) using KVEKIGEGTYGVVYK as substrate incubated for 40 mins in presence of [gamma33P-ATP] by radiometric scintillation counting analysis. An outline of the steps:
as §1

The next series deals with Ephrin type-A receptor 7 (Homo sapiens, UniProt Q15375). In words: Inhibition of human recombinant EPHA7 (613 to 909 residues) using KTFCGTPEYLAPEVRREPRILSEEEQEMFRDFDYIADWC incubated for 40 mins in presence of [gamma33P-ATP] by radiometric scintillation counting analysis. The gist of the method:
as §1

Series [2] addresses High affinity nerve growth factor receptor (Homo sapiens, UniProt P04629). Briefly: Inhibition of human recombinant TRKA (440 to end residues) using KKKSPGEYVNIEFG as substrate incubated for 40 mins in presence of [gamma33P-ATP] by radiometric scintillation counting analysis. The gist of the method: as §1
The next series concerns BT-474. Briefly: Antiproliferative activity against human BT-474 cells assessed as reduction in cell viability incubated for 72 hrs by MTT assay. It counts as functional, cell-based. To be noted: BT-474, 72 h. An outline of the steps:
(§2)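 MTT viability assay. ATCC cell lines were grown in designated medium with 10% FBS at 37 °C, 5% CO2. Cells seeded at 1500−30000 per well and incubated 24 h, then exposed to compound (0−10 μg/mL) for 72 h. MTT added for 2−4 h. Formazan dissolved in DMSO (adherent) or acidified SDS overnight (suspension), absorbance read at 570 nm. Triplicates; IC50 calculated.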

Another series has as its system MV4-11. In words: Antiproliferative activity against human MV4-11 cells assessed as reduction in cell viability incubated for 72 hrs by MTT assay. Type of series: functional, cell-based. The settings on record: MV4-11, 72 h. The gist of the method: as §2
For a further series, the system named is L929. In words: Cytotoxicity against mouse L929 cells assessed as reduction in cell viability incubated for 72 hrs by MTT assay. It counts as cell-based. The settings on record: L929, 72 h. The gist of the method: as §2
For orientation: Tetrazolium dyes change colour on reduction, which living cells bring about.

For series [3], the system named is MDA-MB-231. In words: Induction of apoptosis in human MDA-MB-231 cells assessed as late apoptotic cells at 0.03 uM incubated for 24 hrs by annexin V-FITC and propidium iodide staining based flow cytometry analysis (reference value: 0.85 %). Type of series: functional. Background: A flow cytometer gives signals particle by particle.
Series [4] deals with MDA-MB-231. Briefly: Induction of apoptosis in human MDA-MB-231 cells assessed as necrotic cells at 0.1 uM incubated for 24 hrs by annexin V-FITC and propidium iodide staining based flow cytometry analysis (reference value: 0.2 %). Type of series: functional.
Series [5] concerns the target Proto-oncogene tyrosine-protein kinase Src (Homo sapiens) (UniProt P12931). Briefly: Inhibition of Src in human MDA-MB-231 cells assessed as reduction in phosphorylation of Src incubated for 20 hrs by Western blot analysis. It counts as cell-based. An outline of the steps:
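MDA-MB-231 cells treated with a series of concentrations for 20 h at 37 °C. Cells washed with ice-cold saline and lysed in RIPA buffer with protease cocktail. Lysates cleared at 12000 rpm for 10 min at 4 °C and protein quantified by Bradford. Equal protein separated by SDS-PAGE, transferred to PVDF and probed with antibodies.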

Series [6] concerns MDA-MB-231. In words: Antitumor activity against human MDA-MB-231 cells xenografted in SCID mouse assessed as tumor growth inhibition administered orally once daily for 21 days and measured every 3 days. It counts as functional. The settings on record: dose 10-40 mg/kg/day, time 21.0 day. An outline of the steps: (§3)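 SCID mice (5−6 weeks) injected subcutaneously with 100 μL of cells at 5 × 10^7/mL. At 150−200 mm3 mice randomized, 6 per group. Oral compounds given in water with 25% PEG400 plus 5% DMSO; paclitaxel given 10 mg/kg/week iv. Tumor volume a×b²/2 and body weight measured every 3 days. Inhibition rate (c−d)/c×100% against vehicle control.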
(In general: Xenograft models place foreign cells or tissue in a host animal.)

A further series concerns MDA-MB-435. In words: Antitumor activity against human MDA-MB-435 cells xenografted in SCID mouse assessed as tumor growth inhibition administered orally once daily for 21 days and measured every 3 days. It counts as functional. The settings on record: dose 10-40 mg/kg/day, time 21.0 day. An outline of the steps:
as §3

A short description of series [7]: Toxicity against SCID mouse xenografted with human MDA-MB-231 cells assessed as change in body weight at 10 to 40 mg/kg, po QD for 21 days and measured every 3 days. It counts as organism-based. To be noted: in vivo, 504 h, dose 10-40 mg/kg/day, time 21 day. The gist of the method: (§4)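 Exponential-phase cells washed and injected subcutaneously (5 × 10^6 cells in 100 μL) into 5–6-week SCID mice. At 150–200 mm3, mice randomised to groups of 6. Oral dosing daily in water with 25% PEG400 and 5% DMSO; paclitaxel 10 mg/kg weekly by tail vein. Body weight measured every 3 days and side effects checked daily.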

The nature of series [8]: Toxicity against SCID mouse xenografted with human MDA-MB-435 cells assessed as change in body weight at 10 to 40 mg/kg, po QD for 21 days and measured every 3 days. It counts as organism-based. The settings on record: in vivo, 504 h, dose 10-40 mg/kg/day, time 21 day. An outline of the steps:
as §4

The nature of series [9]: Acute toxicity in male Sprague-Dawley rat assessed as increase in body weight rate at 200 mg/kg, po administered as single dose observed until day 9 and monitored every 3 days. It counts as organism-based. The settings on record: in vivo, 216 h, time 9 day. The gist of the method:
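Sprague-Dawley rats (n = 3) received a single oral dose of 200 mg/kg in sterile water with 25% (v/v) PEG400 plus 5% DMSO. Behaviour and side effects were monitored daily, and average body weight was measured every 3 days.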

The nature of series [10]: Acute toxicity in Sprague-Dawley rat assessed as histopathological changes in spleen at 100 mg/kg, po administered as single dose measured after 24 hrs by H and E staining based light microscope analysis. Type of series: organism-based. The settings on record: in vivo. The gist of the method: (§5)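 Sprague-Dawley rats received a single oral dose of 100 mg/kg in sterile water with 25% (v/v) PEG400 plus 5% DMSO. Organs were examined by histology and immunohistochemistry for pathological changes. Behaviour and side effects were checked daily.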

Series [11] in a line: Acute toxicity in Sprague-Dawley rat assessed as histopathological changes in kidney at 100 mg/kg, po administered as single dose measured after 24 hrs by H and E staining based light microscope analysis. To be noted: in vivo. It counts as organism-based. An outline of the steps: as §5
In series [12] the test system is MDA-MB-231. Briefly: Inhibition of tumor mitotic index in SCID mouse xenografted with human MDA-MB-231 cells assessed as reduction in Ki67 expression at 40 mg/kg, po QD for 21 days by immunohistochemical staining analysis. Type of series: functional, organism-based. The settings on record: dose 40.0 mg/kg/day, time 21.0 day. The gist of the method: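 SCID mice carried subcutaneous MDA-MB-231 xenografts (5 × 10^6 cells in 100 μL). Oral dosing in water with 25% PEG400 and 5% DMSO began at 150–200 mm3. Tumours were removed at the end of study, formalin-fixed and paraffin-embedded, then immunostained.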

Broadly, the IC50 is the concentration needed to halve the response being measured.

The structures appear in SMILES notation. The source made the active and inactive calls. No cut-off for these calls is given here.

High affinity nerve growth factor receptor, sequence (P04629 whole entry): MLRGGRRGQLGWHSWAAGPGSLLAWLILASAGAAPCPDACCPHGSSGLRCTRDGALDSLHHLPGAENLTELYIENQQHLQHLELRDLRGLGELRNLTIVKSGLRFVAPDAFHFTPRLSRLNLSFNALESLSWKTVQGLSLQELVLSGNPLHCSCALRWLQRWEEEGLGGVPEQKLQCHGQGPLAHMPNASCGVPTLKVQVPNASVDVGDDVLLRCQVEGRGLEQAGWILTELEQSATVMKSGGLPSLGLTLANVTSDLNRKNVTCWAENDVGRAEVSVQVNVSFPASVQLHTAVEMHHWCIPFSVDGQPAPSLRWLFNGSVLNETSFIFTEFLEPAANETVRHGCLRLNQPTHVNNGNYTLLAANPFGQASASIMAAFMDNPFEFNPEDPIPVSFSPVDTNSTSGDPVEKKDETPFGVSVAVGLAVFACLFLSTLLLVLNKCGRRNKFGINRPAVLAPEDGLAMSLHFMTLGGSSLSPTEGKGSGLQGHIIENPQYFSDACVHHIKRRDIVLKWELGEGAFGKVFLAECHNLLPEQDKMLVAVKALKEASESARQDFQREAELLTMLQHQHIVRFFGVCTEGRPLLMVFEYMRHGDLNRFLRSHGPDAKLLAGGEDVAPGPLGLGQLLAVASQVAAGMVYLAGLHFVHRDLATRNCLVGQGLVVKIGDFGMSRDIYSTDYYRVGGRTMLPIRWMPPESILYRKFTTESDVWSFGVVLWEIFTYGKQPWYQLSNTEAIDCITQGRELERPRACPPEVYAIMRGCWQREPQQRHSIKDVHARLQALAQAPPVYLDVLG
Proto-oncogene tyrosine-protein kinase Src (Homo sapiens), sequence (P12931 2-536 limits assumed): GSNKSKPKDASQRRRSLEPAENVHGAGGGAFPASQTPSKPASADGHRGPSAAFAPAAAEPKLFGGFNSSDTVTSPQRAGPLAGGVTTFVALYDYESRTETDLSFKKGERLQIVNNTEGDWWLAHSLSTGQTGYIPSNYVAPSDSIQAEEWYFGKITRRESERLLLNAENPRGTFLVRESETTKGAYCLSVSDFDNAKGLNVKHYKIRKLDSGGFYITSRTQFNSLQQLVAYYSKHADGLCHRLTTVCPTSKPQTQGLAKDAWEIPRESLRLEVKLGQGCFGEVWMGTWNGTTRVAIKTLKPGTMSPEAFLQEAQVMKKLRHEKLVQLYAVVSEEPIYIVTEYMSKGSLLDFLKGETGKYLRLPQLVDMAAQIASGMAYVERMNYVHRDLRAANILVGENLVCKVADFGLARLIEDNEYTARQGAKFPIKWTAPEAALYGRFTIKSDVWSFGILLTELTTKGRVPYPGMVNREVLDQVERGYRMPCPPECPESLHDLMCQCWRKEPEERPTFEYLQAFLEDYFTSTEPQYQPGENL
Tyrosine-protein kinase receptor TYRO3, sequence (Q06418 whole entry): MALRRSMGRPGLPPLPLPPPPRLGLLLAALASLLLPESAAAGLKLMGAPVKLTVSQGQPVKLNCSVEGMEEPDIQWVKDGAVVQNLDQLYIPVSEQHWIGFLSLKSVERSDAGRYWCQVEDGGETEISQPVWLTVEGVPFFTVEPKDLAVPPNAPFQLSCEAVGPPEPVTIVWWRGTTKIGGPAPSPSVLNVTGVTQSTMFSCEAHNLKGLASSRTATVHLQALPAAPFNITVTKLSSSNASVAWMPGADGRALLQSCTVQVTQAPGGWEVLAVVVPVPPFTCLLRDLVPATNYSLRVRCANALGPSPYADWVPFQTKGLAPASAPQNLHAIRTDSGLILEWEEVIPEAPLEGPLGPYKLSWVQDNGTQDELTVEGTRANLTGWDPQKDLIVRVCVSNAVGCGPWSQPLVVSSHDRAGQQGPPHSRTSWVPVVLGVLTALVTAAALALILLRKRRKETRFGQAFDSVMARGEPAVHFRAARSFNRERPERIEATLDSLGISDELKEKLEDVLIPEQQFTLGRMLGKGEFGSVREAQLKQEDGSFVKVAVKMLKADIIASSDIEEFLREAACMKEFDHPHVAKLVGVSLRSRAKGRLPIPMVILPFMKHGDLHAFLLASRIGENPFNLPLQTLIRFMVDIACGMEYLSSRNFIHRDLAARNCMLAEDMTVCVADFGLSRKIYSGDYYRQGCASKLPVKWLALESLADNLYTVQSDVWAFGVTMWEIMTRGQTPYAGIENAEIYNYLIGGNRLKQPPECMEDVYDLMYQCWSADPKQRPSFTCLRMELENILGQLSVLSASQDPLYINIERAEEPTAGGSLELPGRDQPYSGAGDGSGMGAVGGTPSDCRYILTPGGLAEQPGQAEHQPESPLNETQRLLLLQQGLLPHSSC
Activated CDC42 kinase 1, sequence (Q07912 whole entry, the tested form may be a part): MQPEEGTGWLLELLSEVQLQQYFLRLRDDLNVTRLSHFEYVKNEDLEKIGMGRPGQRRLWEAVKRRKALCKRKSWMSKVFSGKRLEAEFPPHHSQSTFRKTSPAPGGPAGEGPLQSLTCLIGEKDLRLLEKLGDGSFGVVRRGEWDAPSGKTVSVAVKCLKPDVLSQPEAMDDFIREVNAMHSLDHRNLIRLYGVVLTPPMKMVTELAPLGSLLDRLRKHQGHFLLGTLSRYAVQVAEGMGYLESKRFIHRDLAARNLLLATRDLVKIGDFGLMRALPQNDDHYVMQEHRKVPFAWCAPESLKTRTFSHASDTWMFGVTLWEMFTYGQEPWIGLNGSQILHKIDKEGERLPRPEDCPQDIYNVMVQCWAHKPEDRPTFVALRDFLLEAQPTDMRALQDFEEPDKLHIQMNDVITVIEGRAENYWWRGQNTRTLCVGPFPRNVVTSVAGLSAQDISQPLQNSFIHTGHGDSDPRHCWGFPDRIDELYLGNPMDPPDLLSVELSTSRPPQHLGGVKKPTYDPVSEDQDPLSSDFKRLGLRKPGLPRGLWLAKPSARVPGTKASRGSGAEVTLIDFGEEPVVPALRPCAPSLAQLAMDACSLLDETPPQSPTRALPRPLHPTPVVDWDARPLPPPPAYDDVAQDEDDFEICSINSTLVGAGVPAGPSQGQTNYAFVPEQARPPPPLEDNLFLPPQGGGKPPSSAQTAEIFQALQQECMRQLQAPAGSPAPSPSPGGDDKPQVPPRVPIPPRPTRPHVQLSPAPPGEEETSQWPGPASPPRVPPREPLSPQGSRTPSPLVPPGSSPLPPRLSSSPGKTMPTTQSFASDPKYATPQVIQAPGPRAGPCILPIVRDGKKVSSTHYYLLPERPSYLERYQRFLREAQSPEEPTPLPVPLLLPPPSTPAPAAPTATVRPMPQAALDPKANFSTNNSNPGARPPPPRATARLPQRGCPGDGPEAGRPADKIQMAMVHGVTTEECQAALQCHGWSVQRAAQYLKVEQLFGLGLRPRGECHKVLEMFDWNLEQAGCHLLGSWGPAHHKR
Ephrin type-A receptor 7, sequence (Q15375 whole entry, the tested form may be a part): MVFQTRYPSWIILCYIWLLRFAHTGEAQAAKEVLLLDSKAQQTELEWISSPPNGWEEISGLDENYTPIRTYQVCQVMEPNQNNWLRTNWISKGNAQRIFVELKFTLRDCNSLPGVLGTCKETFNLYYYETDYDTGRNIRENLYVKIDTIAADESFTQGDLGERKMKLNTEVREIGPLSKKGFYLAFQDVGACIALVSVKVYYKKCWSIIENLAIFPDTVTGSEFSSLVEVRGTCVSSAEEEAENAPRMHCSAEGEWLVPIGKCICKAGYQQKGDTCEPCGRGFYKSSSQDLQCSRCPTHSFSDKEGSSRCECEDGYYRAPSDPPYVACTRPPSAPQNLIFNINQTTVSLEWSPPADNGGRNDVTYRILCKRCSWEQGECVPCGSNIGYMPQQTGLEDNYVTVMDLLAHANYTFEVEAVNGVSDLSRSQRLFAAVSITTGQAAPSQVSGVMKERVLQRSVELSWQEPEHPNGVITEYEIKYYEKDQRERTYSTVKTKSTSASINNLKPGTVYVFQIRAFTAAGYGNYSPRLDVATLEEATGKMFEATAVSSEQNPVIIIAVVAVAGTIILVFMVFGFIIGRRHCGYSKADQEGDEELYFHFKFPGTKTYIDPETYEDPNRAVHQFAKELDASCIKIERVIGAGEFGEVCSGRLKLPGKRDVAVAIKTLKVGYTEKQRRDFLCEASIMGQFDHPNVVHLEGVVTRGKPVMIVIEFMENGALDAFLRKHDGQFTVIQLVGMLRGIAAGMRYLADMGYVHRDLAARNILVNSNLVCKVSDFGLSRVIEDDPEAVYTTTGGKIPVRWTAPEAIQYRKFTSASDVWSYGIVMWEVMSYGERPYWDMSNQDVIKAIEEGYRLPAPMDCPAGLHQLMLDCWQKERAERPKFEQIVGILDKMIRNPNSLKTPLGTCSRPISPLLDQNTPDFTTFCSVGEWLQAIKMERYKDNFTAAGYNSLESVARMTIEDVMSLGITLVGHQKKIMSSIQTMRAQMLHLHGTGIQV

Take `Cc1ccc(NC(=O)c2ccc(C)c(C(F)(F)F)c2)cc1C#Cc1nn([C@H]2CC[C@H](O)CC2)c2ncnc(N)c12`: the outcome in the series listed under Danio rerio was inactive. Besides, the IC50 at Activated CDC42 kinase 1 is 175 nM; in [1] it was 351 nM; at Ephrin type-A receptor 7, 143 nM; in series [2], above 10000 nM; with BT-474, above 10000 nM; in the series with MV4-11, 138 nM. The IC50 in the series on L929 is above 10000 nM. For the same compound, the Activity in the series with MDA-MB-231 [3] was 11.2%; in the series on MDA-MB-231 [4] it was 1.23%; in the series on MDA-MB-231 [6], “Dose-dependent effect”; with MDA-MB-435, “Dose-dependent effect”; in series [7], “Non-Toxic”; in series [8] it was “Non-Toxic”. For the same compound, the Activity entry in [9] is listed as “Toxic”; in series [10], “Non-Toxic”; in [11], “Non-Toxic”. Besides, the inhibition result in series [5] is “Dose-dependent effect”. The inhibition entry in the series on MDA-MB-231 [12] was “Active”.
